This passage reports Drug metabolism, Km and Vmax results from ChEMBL document CHEMBL3525985, “Regiospecificity and stereospecificity of human UDP-glucuronosyltransferases in the glucuronidation of estriol, 16-epiestriol, 17-epiestriol, and 13-epiestradiol” (Drug Metab Dispos, 2013).

What is called Km is the substrate concentration at which the rate is half of its maximum. For orientation: Vmax means the rate approached at saturating substrate.

Common to all, as to assay type: ADME
The target in data set [1] is T1, UDP-glucuronosyltransferase 2B17 (Homo sapiens, UniProt O75795).
T1 sequence (O75795 whole entry): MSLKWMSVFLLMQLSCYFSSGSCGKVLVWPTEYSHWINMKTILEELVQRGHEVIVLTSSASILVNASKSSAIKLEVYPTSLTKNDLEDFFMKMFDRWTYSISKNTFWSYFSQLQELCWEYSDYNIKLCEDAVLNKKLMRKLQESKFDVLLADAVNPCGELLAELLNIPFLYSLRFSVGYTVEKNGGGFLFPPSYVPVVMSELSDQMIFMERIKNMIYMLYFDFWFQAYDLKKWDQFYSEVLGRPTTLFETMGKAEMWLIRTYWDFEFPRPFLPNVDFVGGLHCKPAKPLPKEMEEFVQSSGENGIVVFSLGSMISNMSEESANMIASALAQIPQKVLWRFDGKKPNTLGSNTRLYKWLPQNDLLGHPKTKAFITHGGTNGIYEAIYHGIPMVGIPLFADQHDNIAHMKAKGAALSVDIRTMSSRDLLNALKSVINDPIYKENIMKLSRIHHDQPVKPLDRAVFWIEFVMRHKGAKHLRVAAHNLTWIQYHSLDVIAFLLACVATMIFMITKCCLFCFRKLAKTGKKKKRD
In words: Drug metabolism assessed as recombinant human C-terminal His-tagged UGT2B17-mediated 13-epiestradiol-3-glucuronide formation at 200 uM after 15 to 60 mins by HPLC analysis in presence of UDPGA. As to conditions: recombinant enzyme. The procedure, abridged: (§1)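 Screening at a single substrate concentration of 200 μM, in triplicate. The reaction used 5 or 50 µg of UGT-enriched insect cell membranes in 50 mM phosphate pH 7.4 with 10 mM MgCl₂ and 5 mM UDPGA, 10% final DMSO. Incubation was 15–60 min at 37°C. Perchloric acid stopped the reaction and supernatants were analysed by HPLC. Controls lacked UDPGA. Rates were normalized to relative UGT expression level.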

The nature of data set [2]: Drug metabolism in human intestine microsomes assessed as estriol-3-glucuronide formation after 15 to 60 mins by Michaelis-Menten equation analysis in presence of UDPGA. The method, boiled down: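 Pooled human intestine microsomes (6 donors), 0.5 or 10 µg, with alamethicin at 5% of total protein. Incubated with 50 mM phosphate pH 7.4, 10 mM MgCl₂, 5 mM UDPGA and 10% DMSO for 15–60 min at 37°C. Each glucuronide regioisomer quantified by HPLC, in triplicate, with substrate consumption at or below 10%.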

For data set [3], the target named is T2, UDP-glucuronosyltransferase 2B15 (Homo sapiens, UniProt P54855).
T2 sequence (P54855 whole entry): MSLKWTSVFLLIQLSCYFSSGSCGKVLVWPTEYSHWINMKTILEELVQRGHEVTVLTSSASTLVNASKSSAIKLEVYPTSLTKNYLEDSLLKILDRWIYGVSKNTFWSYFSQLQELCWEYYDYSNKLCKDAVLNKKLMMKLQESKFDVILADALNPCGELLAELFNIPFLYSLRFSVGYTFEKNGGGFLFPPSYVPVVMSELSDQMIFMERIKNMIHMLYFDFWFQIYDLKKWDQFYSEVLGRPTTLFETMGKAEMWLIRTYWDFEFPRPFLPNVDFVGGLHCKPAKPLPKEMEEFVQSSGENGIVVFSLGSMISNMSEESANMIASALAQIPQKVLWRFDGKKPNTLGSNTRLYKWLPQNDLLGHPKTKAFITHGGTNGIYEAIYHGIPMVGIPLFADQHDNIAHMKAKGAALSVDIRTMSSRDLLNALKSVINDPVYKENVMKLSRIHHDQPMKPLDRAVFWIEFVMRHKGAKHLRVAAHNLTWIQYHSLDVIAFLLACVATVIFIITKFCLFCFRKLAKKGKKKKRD
In words: Drug metabolism assessed as recombinant human C-terminal […]-mediated estradiol-3-glucuronide/estradiol-17-glucuronide formation at 200 uM after 15 to 60 mins by HPLC analysis in presence of UDPGA. As to conditions: recombinant enzyme.

For the next data set, the system named is Liver microsome. Briefly: Drug metabolism in human liver microsomes assessed as 17-epiestriol-16-glucuronide formation after 15 to 60 mins by Michaelis-Menten equation analysis in presence of UDPGA. The procedure, abridged:
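Pooled human liver microsomes (30 donors), 0.5 or 10 µg, with alamethicin at 5% of total protein. Incubated with 50 mM phosphate pH 7.4, 10 mM MgCl₂, 5 mM UDPGA and 10% DMSO for 15–60 min at 37°C. Each glucuronide regioisomer quantified by HPLC, in triplicate, with substrate consumption at or below 10%.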

In data set [4] the target is T3, UDP-glucuronosyltransferase 1A10 (Homo sapiens, UniProt Q9HAW8).
T3 sequence (Q9HAW8 whole entry): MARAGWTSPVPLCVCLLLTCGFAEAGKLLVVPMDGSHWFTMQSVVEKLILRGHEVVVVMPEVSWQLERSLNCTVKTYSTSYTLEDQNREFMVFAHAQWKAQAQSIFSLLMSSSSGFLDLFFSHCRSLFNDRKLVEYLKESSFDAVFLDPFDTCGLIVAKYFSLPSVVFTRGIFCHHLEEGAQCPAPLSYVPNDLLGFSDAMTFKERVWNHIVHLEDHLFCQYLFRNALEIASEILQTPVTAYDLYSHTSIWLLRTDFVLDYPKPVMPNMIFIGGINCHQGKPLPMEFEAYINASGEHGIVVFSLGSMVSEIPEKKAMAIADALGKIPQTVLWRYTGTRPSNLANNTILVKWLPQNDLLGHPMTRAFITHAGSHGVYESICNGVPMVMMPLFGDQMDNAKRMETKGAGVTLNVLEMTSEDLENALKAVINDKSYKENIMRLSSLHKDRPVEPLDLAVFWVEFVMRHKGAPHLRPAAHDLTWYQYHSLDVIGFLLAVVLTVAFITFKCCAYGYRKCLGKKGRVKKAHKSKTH
In words: Drug metabolism assessed as recombinant human C-terminal His-tagged UGT1A10-mediated 17-epiestriol-3-glucuronide formation at 200 uM after 15 to 60 mins by HPLC analysis in presence of UDPGA. As to conditions: recombinant enzyme. The method, boiled down:
as §1

Take `C[C@@]12CC[C@@H]3c4ccc(O)cc4CC[C@H]3[C@@H]1CC[C@@H]2O`: the Drug metabolism entry in data set [1] is “metabolite_detected”.

As for `C[C@]12CC[C@@H]3c4ccc(O)cc4CC[C@H]3[C@@H]1C[C@@H](O)[C@@H]2O` [ESTRIOL], in data set [2], the Km turned out to be 75 µM and the Vmax was determined as 839 pmol/min/mg.

Consider `C[C@]12CC[C@@H]3c4ccc(O)cc4CC[C@H]3[C@@H]1CC[C@@H]2O` [ESTRADIOL], for which the Drug metabolism entry in data set [3] is on record as “metabolite_detected”.

As for `C[C@]12CC[C@@H]3c4ccc(O)cc4CC[C@H]3[C@@H]1C[C@@H](O)[C@H]2O`, in the data set with Liver microsome, the Km stood at 7.8 µM and the Vmax turned out to be 128 pmol/min/mg. The Drug metabolism result in data set [4] is on record as “metabolite_detected”.
